From paper PMC3889630 (European Journal of Clinical Pharmacology, 2013)
“Also recorded” adds a separate entry of the source. Like-named read-outs stand apart in the source and are kept apart here.

Assays:
[1] = format: in vivo, human
Method in brief: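 Severe renal impairment group (CLcr <30 mL/min) and matched healthy group (>90 mL/min), n=8 each, took one fasted morning 50 mg tablet. Total DTG and DTG-glucuronide measured by validated LC-MS/MS after acetonitrile extraction. Non-compartmental parameters log-transformed and compared by ANCOVA (gender fixed; age, BMI covariates) as geometric LS mean ratio impaired/healthy with 90 % CI.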

HIV = settings: stated in discussion, no reference given; cited from earlier work
[2] = co-administration with darunavir/ritonavir, Phase 1 study; cited from earlier work
[3] = format: in vitro ADME, human
[4] = cited from earlier work
[5] = cited from earlier work; remark: listed apart in the source
[6] = treatment-naïve subjects, SPRING-1; cited from earlier work
[7] = Safety and tolerability after single 50 mg DTG dose; format: in vivo, human; settings: both groups
Method in brief: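 Open-label single-dose study in HIV-seronegative adults aged 18–70 y: 8 with severe renal impairment (24-h urine CLcr <30 mL/min) and 8 healthy (CLcr >90 mL/min), matched for gender, age (±5 y) and BMI (±25 %). Each took one 50 mg tablet in the morning, fasted, and stayed housed until the last PK sample. Clinical and laboratory safety checks throughout, plus follow-up 7–10 days post-dose.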

Row | t1/2 ratio of DTG-Gluc to DTG ([1]; both groups of subjects) | glucuronide exposure relative to parent DTG based on molar ratios ([1]; renally-impaired population) [%] | SMILES | antiviral activity (HIV) | reduction of DTG trough concentration by DRV/r [2] [%] | GLS mean unbound plasma DTG concentration lower in renal impaired subjects ([3]; 3-hour time point) [%] | GLS mean unbound plasma DTG concentration lower in renal impaired subjects ([3]; 24-hour time point) [%] | effect of renal impairment on DTG fraction unbound in plasma ([3]; severe renal impairment vs healthy) | bound to plasma proteins [4] | mean elimination half-life shorter in renal impairment compared to controls ([1]; 50 mg single oral dose) [%] | correlation between creatinine clearance and DTG PK parameters ([1]; Pearson, p > 0.1) | Cmax ([1]; human, plasma, oral, 50 mg, Cmax, range of values, DTG, healthy subjects) [µg/mL] | share of DTG among drug-related components circulating in plasma [5] [%] | renal elimination of unchanged drug ([5]; human) | reduction in DTG exposure between the 50 mg and 10 mg once-daily doses [6] [%] | deaths or serious adverse events [7] | intensity of adverse events [7] | tolerability [7]
1 | ~1 | < 10 | C[C@@H]1CCO[C@H]2Cn3cc(C(=O)NCc4ccc(F)cc4F)c(=O)c(O[C@@H]4O[C@H](C(=O)O)[C@@H](O)[C@H](O)[C@H]4O)c3C(=O)N12 [DTG-Gluc, DTG-glucuronide] | no antiviral activity | – | – | – | – | – | – | – | – | – | – | – | – | – | –
2 | – | – | C[C@@H]1CCO[C@H]2Cn3cc(C(=O)NCc4ccc(F)cc4F)c(=O)c(O)c3C(=O)N12 [DTG, Dolutegravir] | – | 38 | 14 | 49 | did not affect; also recorded: similar | greater than 99% | 18 | No significant correlation | 0.82 to 3.2 | > 97 | < 1 % of the dose | 75 | No deaths or serious adverse events | mild (Grade 1) | well tolerated
